In the library only some 3.3% were active in any assay of this set; here they are far more common.
Arr AP2 block: blocks beta-arrestin peptide binding to AP2 adaptin; inhibition, % at 10 µM; AID 504490; FITC-arrestin peptide / GST-AP2 beads, flow cytometry; AP2 beta2 appendage carries R879A mutation; 340,000 tested, 0.31% active;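 active means inhibition above a set limit, near 3 SD of compounds lacking own fluorescence, cut at about 54% in these data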
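System: GST-tagged AP2 beta2-adaptin appendage (R879A) on 4 µm glutathione beads / Reagent: FITC-arrestin peptide, 50 nM / Detection: HyperCyt-sampled flow cytometry, FL1 channel, ex 488/em 535 nm / Timing: 12 min plus 1 h, RT / Buffer or medium: PBS plus Tween 20 (0.05%) and BSA (0.1%)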
Exocytosis inh: lytic granule exocytosis inhibition; TALL-104 LAMP-1 surface exposure, flow cytometry; cells stimulated with thapsigargin and PMA; inhibition, % at 10 µM; 360,000 tested, 0.66% active; AID 651702;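 active means inhibition above about 55%, limit read from the data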
ATG4B inhibitor: ATG4B (human) cysteine protease inhibition | inhibition, % at 8.33 µM | Q9Y4P1 | 340,000 tested, 0.51% active | ATG4B cleavage of LC3-PLA2, NBD-HPC fluorescence, 1 h; in the data active means inhibition above about 40%
ABCB6 inh MLPCN: human ABCB6 transporter inhibition. Q9NP58. 360,000 tested, 0.19% active. K562-ABCB6 porphyrin accumulation, flow cytometry, 1 h; hits give low values. fluorescence ratio to DMSO, % at 10 µM;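 active means fluorescence ratio to DMSO below 75%, the collection mean minus 3 SD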;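 further: signal is porphyrin accumulated inside mitochondria; lower ratio means ABCB6 inhibition with less porphyrin fluorescence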
CendR NRP1 mod: alters CendR peptide binding to human NRP-1; FAM-RPARPAR peptide binding to NRP-1, fluorescence polarization; inhibition, % at 25 µM; 360,000 tested, 0.85% active; O14786;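 active means inhibition or corrected inhibition above about 18%, plus a signal ratio from 0.5 to 1.5, limit read from the data, passing the limit was not always enough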
Myeloid diff MLP: promotes myeloid progenitor differentiation; 360,000 tested, 1% active; ER-HoxA9 myeloid progenitors, lysozyme-GFP differentiation, flow cytometry; calls only at 10 µM;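 active means normalized GFP-positive differentiation at or above the plate's own cutoff, the solvent-only control mean plus 3 SD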;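 further: cells exposed to compound for four days before flow analysis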
Myeloid diff CP1: promotes myeloid progenitor differentiation; shares compounds with Myeloid diff MLP; ER-HoxA9 myeloid progenitors, GFP/Mac1 double-positive flow; calls only; 2,300 tested, 2% active;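 active means share of green or green-and-red cells above 9 and 9% in run 1 or 4 and 3% in run 2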
GFP autofluor: compound fluorescence in myeloid differentiation counter-screen; shares compounds with Myeloid diff MLP; ER-HoxA9 myeloid progenitors, no estrogen, GFP autofluorescence flow cytometry; vehicle wells 0%, positive control 100%; fluorescence response, % (no concentration beside the values); 2,300 tested, 7.4% active; AID 651707;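 active means over 5% cells positive for green fluorescent reporter, or over 2% positive for both it and APC stain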
A number is an active result; 0 = inactive; - = no result shown; + = active, no number.

SMILES	Arr AP2 block	Exocytosis inh	ATG4B inhibitor	ABCB6 inh MLPCN	CendR NRP1 mod	Myeloid diff MLP	Myeloid diff CP1	GFP autofluor
COc1cc(C(=O)N2CCCC(c3nc(-c4cccs4)no3)C2)cc(OC)c1OC (centres undefined)	0	0	0	0	0	0	0	0
CCOc1cc(C(N)=O)cc(OCC)c1OCC	0	0	0	0	0	0	-	-
CCOC(=O)c1cnc2ccc(C(=O)OC)cc2c1Nc1ccc2c(c1)OCCO2	0	0	0	0	0	-	0	0
CC1(C)CC(NC(=O)c2sc3cc(Cl)ccc3c2Cl)CC(C)(C)N1	0	0	0	0	0	0	0	0
CC(C)(C)NS(=O)(=O)c1ccc(CCC(=O)Nc2ccc3c(c2)OCO3)cc1	0	0	0	0	0	+	0	0
COc1ccc(N2CCN(Cc3nc4c(c(=O)n(C)c(=O)n4C)n3Cc3cccc(C)c3)CC2)cc1	0	0	0	0	0	0	0	0
CCc1ccc(S(=O)(=O)/N=C2\C=C(NS(=O)(=O)c3ccccc3)C(=O)c3ccccc32)cc1	0	0	0	0	0	0	-	-
CC(C)(Oc1ccc(Cl)cc1)C(=O)Nc1cccc(S(=O)(=O)NC2=NCCC2)c1	0	0	0	0	0	0	-	-
CCC(C(=O)OCC(=O)N1C(C)CCCC1C)c1ccccc1 (centres undefined)	0	0	0	0	0	0	0	0
COc1ccc(CNC(=O)c2ccccc2NC(=O)C2=CSCCO2)c(OC)c1	0	0	0	0	0	0	-	-
COc1ccc(CCNC(=O)c2nn(C)cc2Cl)cc1	0	0	0	0	0	+	0	0
O=C(CSc1nc2ncc(Cl)cc2[nH]1)NCCc1ccc(F)cc1	0	0	0	0	0	0	-	-
O=C(c1ccco1)N1CCN(c2ncnc3scc(-c4ccccc4)c23)CC1	0	0	0	0	0	0	-	-
O=C(NC1CCN(Cc2ccccc2)CC1)C1CCCN(c2nnc(-n3cccc3)s2)C1 (centres undefined)	0	0	0	0	0	0	0	0
O=C(CSc1nc2ccccc2n1CC(=O)N1CCCC1)N1CCN(C(=O)c2ccco2)CC1	0	0	0	0	0	0	0	0
Cc1ccc(OCC(=O)OC(C)CN2CCCCC2)cc1 (centres undefined)	0	0	0	0	0	0	-	-
CC(C)C(=O)Nc1cccc(NC(=O)CCN2C(=O)c3ccccc3S2(=O)=O)c1	0	0	0	0	0	0	0	0
Cc1c(C(=O)NNc2cc(=O)n(C)c(=O)n2C)cccc1[N+](=O)[O-]	0	0	0	0	0	0	-	-
COc1ccccc1CN1C(=O)C2CC=CCC2C1=O (centres undefined)	0	0	0	0	0	0	0	0
COc1ccc(NC(=O)/C(=C\c2cccnc2)NC(=O)c2cccs2)cc1	0	0	0	0	0	0	-	-
CC(CNC(=O)C1CCCCC1)NC(=O)C1CCCCC1 (centres undefined)	0	0	0	0	0	+	0	0
COc1cc(-c2cc(C(=O)Nc3cccc(S(=O)(=O)N(C)C)c3)c3ccccc3n2)cc(OC)c1OC	0	0	0	0	0	0	-	-
C/C(=N\Nc1ccc(S(=O)(=O)N2CCCCC2)cn1)c1cccc(Br)c1	0	0	0	0	0	0	-	-
S=C(N/N=C1\CCc2ccccc21)NC1CCCCC1	0	0	0	0	0	0	-	-
COc1cccc(NC(=O)C2CCN(c3cnccn3)CC2)c1	0	0	0	0	0	0	-	-
SMILES	Arr AP2 block	Exocytosis inh	ATG4B inhibitor	ABCB6 inh MLPCN	CendR NRP1 mod	Myeloid diff MLP	Myeloid diff CP1	GFP autofluor
CCOc1ccc(C(C)=O)cc1CC(C(N)=O)C(N)=O	0	0	0	0	0	+	0	0
Cc1c(NC(=O)C2CCCN2S(=O)(=O)c2cccc3nsnc23)cccc1C(=O)O (centres undefined)	0	0	0	0	0	+	0	0
Cc1cccc(-c2nnc(-c3cccc(NC(=O)Cc4cccs4)c3)o2)c1	0	0	0	0	0	0	0	0
COc1ccc(NC(=S)N(Cc2cccc(Br)c2)CC2CCC(C(=O)O)CC2)cc1 (centres undefined)	0	0	0	0	0	0	-	-
NC(=O)NNC1=Nc2cccc3cccc1c23	0	0	0	0	0	0	0	0
CSc1cccc(NC(=O)CN2C(=O)c3ccccc3S2(=O)=O)c1	0	0	0	0	0	0	0	0
CCc1ccc(/C=C/c2c[nH]c3ccccc23)[n+](CC)c1	0	0	0	0	0	+	0	7.0
CC1=Nc2cc(C(=O)N3CCCC3)ccc2Sc2ccc(C)cc21	0	0	0	0	0	0	-	-
NS(=O)(=O)c1cccc(NC(=O)CN2C(=O)C(=O)N(Cc3ccccc3)C2=O)c1	0	0	0	0	0	0	-	-
NNC(=O)COc1ccc(-c2nccc(-c3ccc(F)cc3)n2)cc1	0	0	0	0	0	0	0	0
C=CCN1C(c2ccccc2)=CS/C1=C(\C#N)c1nnc2n1CCCCC2	0	0	0	0	0	0	-	-
Nc1c(Cl)cc2c(c1Oc1ccccc1)C(=O)c1ccccc1C2=O	0	0	0	0	0	+	0	0
CCCCNC(=O)CCC(=O)Nc1ccc2nc(N3CCC(C)CC3)cc(C)c2c1	0	0	0	0	0	0	0	0
Cc1[nH]c2ccccc2c1-c1nc2ccccc2[nH]1	0	0	0	0	0	+	0	0
Cc1ccc(-n2nc3ccc(N)cc3n2)c(C)c1	0	0	0	0	0	0	-	-
COC(=O)[C@]12C(=O)NC[C@H](CN1c1ccc(Cl)c(C)c1)N2C	0	0	0	0	0	0	-	-
O=C(NCc1ccc(Cl)s1)c1cc(COc2c(F)cccc2F)on1	0	0	0	0	0	0	-	-
COc1cccc(-c2csc(N3CCN(CC(=O)NNC(=O)c4ccc(Cl)cc4)CC3)n2)c1	0	0	0	0	0	0	0	0
COc1cccc(CNS(=O)(=O)c2ccccc2Br)c1OC	0	0	-	0	0	0	0	0
